Results: ChEMBL document CHEMBL4265959, “Targeting heme Oxygenase-1 with hybrid compounds to overcome Imatinib resistance in chronic myeloid leukemia cell lines” (Eur J Med Chem, 2018)
Activity calls are given as the source filed them. The calls are words filed in the database; no cut-off is given here.

Experiments:
[1] = tested on: K-562R; assay: Cytotoxicity against human K562R cells assessed as decrease in cell viability after 24 hrs by XTT assay; assay type: functional, cell-based
Summary of the method: (§1)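 K562R (imatinib-resistant) or K562S cells seeded at 1×10^4/well in phenol red-free RPMI, left 24 h, then exposed 24 h to various concentrations. XTT reagent added, 2 h incubation, absorbance at 450 nm; IC50 reported. Mean ± SD, four experiments in triplicate.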

[2] = tested on: K562; assay: Cytotoxicity against imatinib-sensitive human K562 cells assessed as decrease in cell viability after 24 hrs by XTT assay; assay type: functional, cell-based; details: K562, 24 h; summary of the method: as §1
[3] = target: T1, Heme oxygenase 1 (Rattus norvegicus, UniProt P06762); assay: Inhibition of heme oxygenase 1 in Sprague-Dawley rat spleen microsomal fraction assessed as decrease in bilirubin formation using hemin as substrate after 60 mins by spectrophotometric method
T1 sequence (P06762 whole entry): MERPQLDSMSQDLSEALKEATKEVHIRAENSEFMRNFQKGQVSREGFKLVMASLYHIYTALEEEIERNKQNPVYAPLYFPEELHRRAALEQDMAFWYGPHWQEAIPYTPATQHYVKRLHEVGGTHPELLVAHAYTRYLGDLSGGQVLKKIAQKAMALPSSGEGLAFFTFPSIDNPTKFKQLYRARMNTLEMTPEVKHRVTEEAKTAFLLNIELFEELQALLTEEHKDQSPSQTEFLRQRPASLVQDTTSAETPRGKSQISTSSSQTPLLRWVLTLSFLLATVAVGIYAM

[4] = tested on: K-562R; assay: Induction of apoptosis in human K562R cells assessed as early apoptotic cells at 10 uM by Annexin V staining-based flow cytometry (reference value: 8.51%); assay type: functional
[5] = tested on: K-562R; assay: Induction of apoptosis in human K562R cells assessed as viable cells at 10 uM by Annexin V staining-based flow cytometry (reference value: 81.13%); assay type: functional; details: read-out: Activity
[6] = tested on: Lymphocyte; assay: Cytotoxicity against human lymphocytes assessed as decrease in cell viability at 10 uM after 24 hrs by XTT assay; assay type: cell-based
Summary of the method: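 Lymphocytes from healthy volunteers isolated on Ficoll–Paque, grown in RPMI-1640 with 10% FBS and 1% penicillin/streptomycin at 37 °C, 5% CO2, and treated 24 h at 10 μM.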

[7] = tested on: K-562R; assay: Induction of apoptosis in human K562R cells assessed as late apoptotic cells at 10 uM by Annexin V staining-based flow cytometry (reference value: 9.49%); assay type: functional
[8] = target: Bcr/Abl fusion protein (Homo sapiens) (UniProt P00519+P11274); assay: Inhibition of BCR-ABL in human K562R cells assessed as decrease in CrKL phosphorylation at 10 uM by immuno blot analysis; assay type: cell-based
Bcr/Abl fusion protein (Homo sapiens), sequence (P00519 whole entry, looked up, the tested form may be a part): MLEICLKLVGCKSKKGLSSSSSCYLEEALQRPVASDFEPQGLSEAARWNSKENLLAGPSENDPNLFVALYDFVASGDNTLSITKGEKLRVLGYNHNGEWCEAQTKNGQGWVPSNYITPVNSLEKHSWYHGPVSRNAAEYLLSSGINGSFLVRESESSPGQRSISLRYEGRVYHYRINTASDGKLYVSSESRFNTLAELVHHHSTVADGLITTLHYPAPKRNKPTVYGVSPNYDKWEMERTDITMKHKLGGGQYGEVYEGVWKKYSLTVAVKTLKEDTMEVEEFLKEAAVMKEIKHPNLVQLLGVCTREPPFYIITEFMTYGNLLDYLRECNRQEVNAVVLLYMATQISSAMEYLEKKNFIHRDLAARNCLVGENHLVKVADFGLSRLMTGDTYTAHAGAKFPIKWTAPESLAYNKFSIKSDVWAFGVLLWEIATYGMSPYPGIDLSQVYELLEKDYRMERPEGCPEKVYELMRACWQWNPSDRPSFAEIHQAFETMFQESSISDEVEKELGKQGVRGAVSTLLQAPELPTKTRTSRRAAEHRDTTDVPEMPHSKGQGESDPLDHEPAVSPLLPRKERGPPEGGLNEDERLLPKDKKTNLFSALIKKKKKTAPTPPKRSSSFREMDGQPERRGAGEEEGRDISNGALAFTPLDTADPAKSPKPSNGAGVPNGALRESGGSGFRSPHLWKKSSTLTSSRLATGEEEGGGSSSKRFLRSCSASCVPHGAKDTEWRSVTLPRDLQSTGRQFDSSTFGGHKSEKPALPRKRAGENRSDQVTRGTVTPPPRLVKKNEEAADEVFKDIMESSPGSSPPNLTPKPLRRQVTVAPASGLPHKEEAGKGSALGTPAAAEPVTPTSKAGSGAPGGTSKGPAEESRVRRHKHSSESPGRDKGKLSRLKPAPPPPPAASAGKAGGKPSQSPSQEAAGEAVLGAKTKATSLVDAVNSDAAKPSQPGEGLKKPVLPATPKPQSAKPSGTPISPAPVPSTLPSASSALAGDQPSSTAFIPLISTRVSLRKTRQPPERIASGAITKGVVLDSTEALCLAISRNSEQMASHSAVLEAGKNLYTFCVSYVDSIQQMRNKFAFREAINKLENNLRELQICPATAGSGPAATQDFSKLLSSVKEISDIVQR
Bcr/Abl fusion protein (Homo sapiens), sequence (P11274 whole entry, looked up, the tested form may be a part): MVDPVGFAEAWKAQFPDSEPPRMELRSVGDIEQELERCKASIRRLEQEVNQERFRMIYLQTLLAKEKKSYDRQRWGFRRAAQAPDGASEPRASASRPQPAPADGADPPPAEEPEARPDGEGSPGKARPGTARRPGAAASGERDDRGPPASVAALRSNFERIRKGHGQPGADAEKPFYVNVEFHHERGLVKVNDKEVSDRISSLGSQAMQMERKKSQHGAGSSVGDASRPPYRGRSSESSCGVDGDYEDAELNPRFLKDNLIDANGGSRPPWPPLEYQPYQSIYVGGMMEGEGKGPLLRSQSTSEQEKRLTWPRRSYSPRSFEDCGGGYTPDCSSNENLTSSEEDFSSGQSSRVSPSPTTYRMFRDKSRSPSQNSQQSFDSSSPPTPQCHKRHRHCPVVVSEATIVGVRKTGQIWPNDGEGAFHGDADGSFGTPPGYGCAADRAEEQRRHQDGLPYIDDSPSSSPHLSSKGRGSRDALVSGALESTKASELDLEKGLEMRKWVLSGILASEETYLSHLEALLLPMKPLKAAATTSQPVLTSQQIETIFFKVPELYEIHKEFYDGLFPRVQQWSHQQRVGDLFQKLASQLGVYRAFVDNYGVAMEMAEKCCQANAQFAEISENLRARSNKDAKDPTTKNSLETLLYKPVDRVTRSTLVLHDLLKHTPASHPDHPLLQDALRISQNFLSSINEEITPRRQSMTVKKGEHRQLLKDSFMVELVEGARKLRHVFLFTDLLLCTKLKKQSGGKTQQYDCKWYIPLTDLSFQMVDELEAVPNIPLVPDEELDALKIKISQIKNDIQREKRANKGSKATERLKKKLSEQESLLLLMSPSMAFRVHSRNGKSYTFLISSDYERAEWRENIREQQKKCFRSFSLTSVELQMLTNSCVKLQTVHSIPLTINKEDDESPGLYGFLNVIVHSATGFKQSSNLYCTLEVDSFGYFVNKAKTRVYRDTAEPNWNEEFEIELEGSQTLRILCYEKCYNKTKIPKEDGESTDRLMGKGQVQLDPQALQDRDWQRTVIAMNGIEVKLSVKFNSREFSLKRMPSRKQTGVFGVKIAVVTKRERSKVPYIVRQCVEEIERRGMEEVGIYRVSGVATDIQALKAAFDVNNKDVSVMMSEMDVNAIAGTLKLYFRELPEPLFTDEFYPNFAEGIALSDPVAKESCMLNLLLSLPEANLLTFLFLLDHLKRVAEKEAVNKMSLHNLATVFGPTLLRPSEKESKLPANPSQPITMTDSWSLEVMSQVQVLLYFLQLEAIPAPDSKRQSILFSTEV
Summary of the method: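 K562R cells treated 24 h at 10 μM and lysed. 20 μg protein separated on SDS-PAGE, transferred to nitrocellulose and probed with anti-CrkL and anti-pCrkL (1:1,000), then infrared-dye secondary antibody. Densitometry gives pCrkL/CrkL ratio as fold of untreated control. Four experiments in triplicate.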

[9] = tested on: K-562R; assay: Induction of apoptosis in human K562R cells assessed as necrotic cells at 10 uM by Annexin V staining-based flow cytometry (reference value: 0.87%); assay type: functional
[10] = tested on: K-562R; assay: Induction of ROS production in human K562R cells at 10 uM by DCFH-DA dye based spectrofluorometric method; assay type: functional, cell-based
Summary of the method: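 K562R cells (RPMI-1640, 10% FBS, 37 °C, 5% CO2) treated 24 h at 10 μM, then probed with DCFH-DA. DCF fluorescence read at excitation 488 nm, emission 525 nm, normalized to total protein (F.I./mg protein). Mean ± SD, four experiments in triplicate.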

[11] = target: T2, Heme oxygenase 1 (Homo sapiens) (UniProt P09601); assay: Inhibition of heme oxygenase 1 in human K562R cell lysates assessed as decrease in bilirubin formation at 10 uM after 60 mins by spectrophotometric method
T2 sequence (whole entry): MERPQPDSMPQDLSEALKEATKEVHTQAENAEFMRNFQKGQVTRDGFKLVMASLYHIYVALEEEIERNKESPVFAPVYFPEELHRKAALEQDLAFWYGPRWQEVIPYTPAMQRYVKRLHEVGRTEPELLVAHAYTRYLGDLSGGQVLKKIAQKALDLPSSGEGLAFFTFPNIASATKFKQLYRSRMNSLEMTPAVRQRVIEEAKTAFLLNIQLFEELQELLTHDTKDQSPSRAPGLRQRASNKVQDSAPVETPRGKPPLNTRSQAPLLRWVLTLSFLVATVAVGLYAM
Summary of the method: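 Intact K562R cells treated 24 h at 10 μM, then lysate (1 mg/mL) assayed. Mix: 20 mM Tris-HCl pH 7.4, liver biliverdin reductase 0.5–2 mg/mL, 1 mM NADPH, G6P/G6PDH, 25 μM hemin. 60 min at 37 °C in the dark, chloroform extraction, bilirubin by OD 464–530 nm. Mean ± SD, four experiments in triplicate.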

[12] = target: T2, Heme oxygenase 1 (Homo sapiens); assay: Inhibition of heme oxygenase 1 in human K562R cells assessed as decrease in HO-1 mRNA levels at 10 uM by qRT-PCR method; assay type: cell-based
Summary of the method: (§2)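 K562R cells treated 24 h at 10 μM, rinsed in cold PBS and lysed in Trizol. HO-1 and HO-2 mRNA measured by real-time PCR alongside GAPDH. Mean ± SD, four experiments in triplicate.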

[13] = tested on: K-562R; assay: Effect on heme oxygenase 2 mRNA levels in human K562R cells at 10 uM by qRT-PCR method; assay type: functional, cell-based; summary of the method: as §2

| IC50 [3] | inhibition [8] | inhibition [11] | SMILES | IC50 [1] | IC50 [2] | Activity [4] | viability at 10 µM [5] | Activity [6] | Activity [7] | Activity [9] | Activity [10] | inhibition [12] | Activity [13] |
| --- | --- | --- | --- | --- | --- | --- | --- | --- | --- | --- | --- | --- | --- |
| 66.2 µM |  |  | Cc1ccc(NC(=O)c2ccc(OCCCCn3ccnc3)cc2)cc1Nc1nccc(-c2cccnc2)n1 | 99.4 µM | 49.9 µM |  |  |  |  |  |  |  |  |
| 0.92 µM | Active |  | Cc1ccc(NC(=O)c2ccc(OCCCCn3ccnc3)c(Br)c2)cc1Nc1nccc(-c2cccnc2)n1 | 31.8 µM | 12 µM | 2.3% | 83.8% | Non-Toxic | 13.15% | 0.65% |  |  |  |
|  |  | Active | Ic1ccc(OCCCCn2ccnc2)cc1 | 84.4 µM | 69.1 µM |  |  |  |  |  | Active |  |  |
| 28 µM |  |  | Cc1ccc(NC(=O)c2ccccc2OCCCCn2ccnc2)cc1Nc1nccc(-c2cccnc2)n1 | 83.4 µM | 47.5 µM |  |  |  |  |  |  |  |  |
| 0.95 µM | Active |  | Cc1ccc(NC(=O)c2ccc(Br)cc2OCCCCn2ccnc2)cc1Nc1nccc(-c2cccnc2)n1 | 44.6 µM | 66.1 µM |  |  |  |  |  |  |  |  |
|  |  | Active | Brc1cccc(OCCCCn2ccnc2)c1 | 81.7 µM | 68.3 µM |  |  |  |  |  | Active |  |  |
| 38.5 µM |  |  | Cc1ccc(NC(=O)c2cccc(OCCCCn3ccnc3)c2)cc1Nc1nccc(-c2cccnc2)n1 | 63.4 µM | 74.6 µM |  |  |  |  |  |  |  |  |
| 28.6 µM | Active | Active | Cc1ccc(NC(=O)c2cc(Br)cc(OCCCCn3ccnc3)c2)cc1Nc1nccc(-c2cccnc2)n1 | 19.1 µM | 6.5 µM | 1.55% | 41.2% | Non-Toxic | 47.6% | 9.65% | Active |  | inactive |

The next lines start with the molecule.

| SMILES | IC50 [3] | inhibition [8] | inhibition [11] | IC50 [1] | IC50 [2] | Activity [4] | viability at 10 µM [5] | Activity [6] | Activity [7] | Activity [9] | Activity [10] | inhibition [12] | Activity [13] |
| --- | --- | --- | --- | --- | --- | --- | --- | --- | --- | --- | --- | --- | --- |
| Cc1ccc(NC(=O)c2ccc([N+](=O)[O-])c(OCCCCn3ccnc3)c2)cc1Nc1nccc(-c2cccnc2)n1 | 4.03 µM | Active |  | 47.6 µM | 25 µM | 2.15% | 82.4% | Non-Toxic | 14.2% | 1.25% |  |  |  |
| COc1cc(C(=O)Nc2ccc(C)c(Nc3nccc(-c4cccnc4)n3)c2)ccc1OCCCCn1ccnc1 | 56.6 µM | Active |  | 27.1 µM | 29.5 µM | 4.4% | 60.4% | Non-Toxic | 32.3% | 2.9% |  |  |  |
| Cc1ccc(OCCCCn2ccnc2)c(C(=O)Nc2ccc(C)c(Nc3nccc(-c4cccnc4)n3)c2)c1 | 0.95 µM |  |  | 48.6 µM | 59.5 µM |  |  |  |  |  |  |  |  |
| Cc1ccc(N)cc1Nc1nccc(-c2cccnc2)n1 | > 100 µM |  |  |  |  |  |  |  |  |  |  |  |  |
| Cc1ccc(NC(=O)c2cc(I)ccc2OCCCCn2ccnc2)cc1Nc1nccc(-c2cccnc2)n1 | 38.9 µM |  |  | 81.7 µM | 66.5 µM |  |  |  |  |  |  |  |  |
| Cc1ccc(NC(=O)c2ccc(OCCCCn3ccnc3)c(I)c2)cc1Nc1nccc(-c2cccnc2)n1 | 74.9 µM | Active |  | 52.4 µM | 32.5 µM |  |  |  |  |  |  |  |  |
| Cc1ccc(NC(=O)c2ccc(CN3CCN(C)CC3)cc2)cc1Nc1nccc(-c2cccnc2)n1 [IMATINIB] | > 100 µM |  | Active | 98.8 µM | 1 µM | 6.25% | 89.4% |  | 3.6% | 0.79% | inactive | inactive |  |
| Cc1ccc(NC(=O)c2ccc(I)cc2OCCCCn2ccnc2)cc1Nc1nccc(-c2cccnc2)n1 | 15.1 µM |  |  | 51.8 µM | 57.4 µM |  |  |  |  |  |  |  |  |
| COc1ccc(C(=O)Nc2ccc(C)c(Nc3nccc(-c4cccnc4)n3)c2)cc1OCCCCn1ccnc1 | 15.1 µM | Active | Active | 18.7 µM | 10.1 µM | 5.4% | 51.3% | Non-Toxic | 39.5% | 3.85% | Active |  | inactive |
| COc1ccc(C(=O)Nc2ccc(C)c(Nc3nccc(-c4cccnc4)n3)c2)c(OCCCCn2ccnc2)c1 | 61.6 µM |  |  | 46.6 µM | 58.9 µM |  |  |  |  |  |  |  |  |
